The record followed here is ChEMBL document CHEMBL3352372, “Design, synthesis and 3D-QSAR studies of new diphenylamine containing 1,2,4-triazoles as potential antitubercular agents” (Eur J Med Chem, 2014).

Data set [1] has as its system Mycobacterium tuberculosis. As to the kind of experiment: Antitubercular activity Mycobacterium tuberculosis H37Rv assessed as growth inhibition after 5 days by MABA method. Format: functional. The settings on record: for MIC: Mycobacterium tuberculosis, H37Rv, 120 h. In short, it runs like this:
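Log-phase H37Rv was diluted to a final OD550 of 0.05 in Middlebrook 7H9 broth, and compounds in DMSO were added in 96-well plates. After a further 24 h at 37 °C/5% CO2, fluorescence was read (ex 544 nm, em 590 nm). Inhibition was scored against the untreated control, with >90% inhibition counted as active in the initial screen.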
(In general: Alamar Blue is a resazurin reagent that responds to reducing activity.)

For a further data set, the system named is Staphylococcus aureus. As to the kind of experiment: Antibacterial activity Staphylococcus aureus ATCC-25923 assessed as growth inhibition after 24 hrs by twofold serial dilution technique. Format: functional. The settings on record: ATCC-25923, 24 h. The method in brief: (§1)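 Tube twofold serial dilution of compounds dissolved in DMSO, under aseptic conditions. Solvent, growth (negative) and drug (ampicillin) controls were run alongside. Tubes were incubated 24 h at 37 °C. MIC was taken as the lowest concentration giving apparent complete inhibition of growth. Strains were first screened by cup plate method.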

In a further data set the test system is Escherichia coli. The data set can be described thus: Antibacterial activity Escherichia coli ATCC-25922 assessed as growth inhibition after 24 hrs by twofold serial dilution technique. The settings on record: ATCC-25922, 24 h. Format: functional. The method in brief: as §1
A short description of data set [2]: Cytotoxicity against human HepG2 cells after 72 hrs by MTT assay. Format: cell-based. Background: Tetrazolium dyes change colour on reduction, which living cells bring about.
Data set [3] is described as follows: Cytotoxicity against african green monkey Vero cells after 72 hrs by MTT assay. The settings on record: chlorocebus sabaeus. Type of data set: cell-based. The method in brief: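 After media removal and a PBS wash, dilutions were added with DMSO control, then incubated 72 h at 37 °C, 5% CO2. Cells were washed, given MTT for 3 h in the dark, and solubilized in DMSO 1–2 h. CC50 was extrapolated from plotted % inhibition (100 − % viability) against concentration.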

The test system of data set [4] is Mycobacterium tuberculosis. The data set can be described thus: Antitubercular activity Mycobacterium tuberculosis H37Rv assessed as growth inhibition after 30 days by agar microdilution method. Type of data set: functional. In short, it runs like this:
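M. tuberculosis H37Rv (ATCC 27294) grown on L-J medium, harvested in 0.85% saline with 0.05% Tween-80. Compounds, from a DMSO stock, were added as twofold dilutions to Middlebrook 7H10 agar with OADC in tubes. After 30 days of incubation, tubes were compared with untreated H37Rv control tubes. The lowest concentration giving complete inhibition of colonies was reported.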

The test system of the next data set is Pseudomonas aeruginosa. The data set can be described thus: Antibacterial activity Pseudomonas aeruginosa ATCC-27853 assessed as growth inhibition after 24 hrs by twofold serial dilution technique. Format: functional. The settings on record: ATCC-27853, 24 h. The method in brief: as §1
The test system of a further data set is Bacillus spizizenii. As to the kind of experiment: Antibacterial activity Bacillus Bacillus subtilis ATCC 6633 assessed as growth inhibition after 24 hrs by twofold serial dilution technique. Format: functional. The settings on record: ATCC 6633, 24 h. The method in brief:
as §1

≈ marks a conversion by molar mass, not a printed value. Bounds are passed on as bounds.

Regarding `S=c1n(CN2CCOCC2)nc(Cc2ccccc2Nc2c(Cl)cccc2Cl)n1/N=C/c1ccccc1`, in data set [1], the “-logMIC” value was determined as 6.699. Also, the MIC turned out to be 0.2 µM (≈ 0.111 µg/mL) in data set [1]; 6.25 µM (≈ 3.46 µg/mL) in the data set on Staphylococcus aureus; 12.5 µM (≈ 6.92 µg/mL) in the data set on Escherichia coli; 0.2 µM (≈ 0.111 µg/mL) in data set [4]; 12.5 µM (≈ 6.92 µg/mL) in the data set on Pseudomonas aeruginosa; 6.25 µM (≈ 3.46 µg/mL) in the data set on Bacillus spizizenii. Further, the half-maximal cytotoxic concentration (CC50) at 72 h in data set [2] and in data set [3] was greater than 300 µM in each case.
As for `S=c1n(CN2CCOCC2)nc(Cc2ccccc2Nc2c(Cl)cccc2Cl)n1/N=C/c1ccco1`, the “-logMIC” value in data set [1] is 5.505. Besides, the minimal inhibitory concentration (MIC) in data set [1] came to 3.12 µM (≈ 1.7 µg/mL); with Staphylococcus aureus, 12.5 µM (≈ 6.79 µg/mL); in the data set on Escherichia coli, 12.5 µM (≈ 6.79 µg/mL); in data set [4], 3.12 µM (≈ 1.7 µg/mL); with Pseudomonas aeruginosa it was 25 µM (≈ 13.6 µg/mL); in the data set with Bacillus spizizenii, 12.5 µM (≈ 6.79 µg/mL). For the same molecule, the CC50 at 72 h in data set [2] and in data set [3] was greater than 300 µM in each case.

The MIC is the lowest concentration found to suppress growth. A word on the CC50: it is the concentration giving 50% cytotoxicity.
